eIF4H inh = inhibitors of RNA binding by human eIF4H | Q15056 | eIF4H fluorescence polarization binding assay | inhibition, % at 35 µM | 290,000 tested, 0.94% active;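 note: calls also rest on retests at 20 µM and on dose response follow-up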
MLLE-PAM2 inh = blocks PAM2 peptide binding to the PABP1 MLLE domain; P11940; GST-MLLE / FITC-PAM2 fluorescence polarization; inhibition, % at 20 µM; 360,000 tested, 0.36% active; AID 588489; in the data active = inhibition above about 35%, passing the limit was not always enough;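 note: plate controls were DMSO wells with GST-MLLE for no effect and wells lacking GST-MLLE protein for full effect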
eIF4E 4G PPI = blocks eIF4E binding to eIF4G | TR-FRET eIF4E-eIF4GI(517-606) binding, 2 h | inhibition, % at 21.7 µM | 220,000 tested, 0.37% active | AID 782;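 active = inhibition above about 30%, limit read from the data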;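 note: 0% = full FRET control wells and 100% = background wells lacking eIF4GI fragment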
HCV core dimer = blocks dimerization of HCV core protein | inhibition, % at 5 µM | 300,000 tested, 0.33% active | TR-FRET GST/Flag-core106 dimerization, 1536-well;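 active = inhibition above the mean of all tested compounds plus 3 SD, set per screening campaign, cut at about 45% in these data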
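test system = GST/Flag-tagged HCV core106 proteins | probe or stimulus = Eu donor and XL665 acceptor anti-tag antibodies | times = compound-protein-antibody incubation 4 h at 22.5 °C | signal = TR-FRET, excitation 340 nm, emission 617 and 671 nm | measure = percent inhibition of core106 dimerization signal | controls = wells lacking GST-core106 and wells with excess unlabelled core106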
SUMO HTRF inh = inhibitors of human SUMOylation (UBC9); AID 2006; HTRF SUMOylation assay, SAE1/SAE2 + UBC9, in vitro; inhibition, % at 35 µM; P63279; 290,000 tested, 0.36% active; in the data active = inhibition above about 50%, passing the limit was not always enough; inconclusive = no clear call, values can overlap the other calls
PABP FP inh = PABP-poly(A) binding inhibition | PABP-poly(A) RNA binding, fluorescence polarization | calls only at 35 µM | P11940 | AID 2014 | 290,000 tested, 1% active;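 note: calls also rest on retests at 20 µM and on dose response follow-up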
The depositor's hits bear a star; i = inactive; u = inconclusive; x = no result given; + = active, no number. An excerpt weighted towards active compounds, which were near 1.8% of everything screened. Unless noted, the rule behind the calls is not given here.

SMILES | eIF4H inh | MLLE-PAM2 inh | eIF4E 4G PPI | HCV core dimer | SUMO HTRF inh | PABP FP inh
CCSc1nc2ccccc2c(=O)n1-c1c(C)n(C)n(-c2ccccc2)c1=O | 5 | 0 | 3 | 2 | 25 | i
O=C(CSc1nc2cc(Cl)ccc2s1)c1cc2ccccc2o1 | 45* | -17 | -3 | 12 | 13 | +
C=CCC1(CC=C)CCCN1Cc1nc(COc2ccccc2)no1 | 59* | -31 | -5 | -1 | 7 | i
C[C@@H]1CCCCO[C@@H](CN(C)S(=O)(=O)c2ccccc2)[C@@H](C)CN([C@H](C)CO)C(=O)c2cc(N(C)C)ccc2O1 | x | 3 | x | x | x | x
O=C(Cc1cccs1)NNC(=O)c1ccc(F)cc1 | u | -9 | -2 | 1 | -14 | +
CCOC(=O)C1=C(C)NC(C)=C(C(=O)OCC)C1c1ccc(OC)c(OC)c1 | x | 4 | x | x | x | x
CC(=O)Nc1ccc(S(=O)(=O)N2CCSc3ccccc32)cc1 | x | 5 | x | x | x | x
O=C(COC(=O)c1cc(-c2ccco2)nc2ccccc12)NCc1ccccc1 | 67 | 27 | -1 | 27 | 30 | i
O=C(Nc1ccnn1C1CCN(C(=O)Cc2ccccc2F)CC1)C1CC1 | -4 | 8 | x | -1 | 6 | i
CCOCC(=O)Nc1nnc(COc2ccc(Cl)cc2)s1 | 4 | 37* | 3 | 1 | 14 | i
CCCn1nc(C(=O)Nc2ccc(S(=O)(=O)Nc3nccs3)cc2)c2ccccc2c1=O | 58* | -39 | 0 | 14 | 5 | +
CC[C@]12CCCN3CCc4c(n(c5ccccc45)[C@](O)(C(=O)OC)C1)[C@@H]32 | x | -17 | x | -4 | x | x
CSC1=N/C(=C\c2ccccc2F)C(=O)S1 | -1 | 9 | -7 | 11 | 19 | i
COc1ccc(/C(O)=C2/C(=O)C(=O)N(CC3CCCO3)C2c2ccc(O)c(OC)c2)cc1 (stereo not drawn) | + | 17 | -1 | -5 | 7 | +
C[C@@]12C(=O)NCC(=O)N1[C@@H]1c3cc(Br)ccc3OC[C@@H]1[C@@H]2c1ccccc1 | x | -12 | x | x | x | x
CCn1c(/C=C/c2cc[n+](C)cc2)nc2ccccc21 | 46 | -11 | x | 11 | u | +
O=C(CSc1ccc2c(c1)OCCO2)Nc1ncc(Cl)cc1Cl | 4 | 8 | -12 | 1 | 6 | i
Cc1ccc(Nc2c([N+](=O)[O-])ccc3c2=NC2(CCCCC2)N=3)cc1 | -4 | 39* | 5 | -20 | -22 | i
CCCCC(O)(CCCC)C(=O)N/N=C(\C)c1ccc(Cl)cc1 | 84* | -4 | 0 | 0 | 13 | +
Cc1c(C(=O)NCc2ccc3c(c2)cc(C)n3C)cccc1[N+](=O)[O-] | 19 | 48* | -5 | -6 | 0 | i
Cc1ccc(C)c(NC2=C(Cl)C(=O)OC2OC(C)C)c1 (stereo not drawn) | + | -7 | -2 | -7 | 0 | +
NS(=O)(=O)OCC(Cc1ccccc1)N1C(=O)c2ccccc2C1=O (stereo not drawn) | 3 | -3 | x | -13 | 20 | i
CC(=O)Nc1cccc(NC(=O)CSc2nnnn2Cc2ccccc2)c1 | -8 | -6 | -3 | -5 | 14 | i
CSc1nnc2c3ccccc3n(CCc3ccccc3)c2n1 | 0 | 0 | 0 | 7 | 32 | i
CCCSc1nc(C)c(-c2csc(C(C#N)=C3CCCC3)n2)cc1C#N | 59* | -27 | 10 | 61* | 28 | +
SMILES | eIF4H inh | MLLE-PAM2 inh | eIF4E 4G PPI | HCV core dimer | SUMO HTRF inh | PABP FP inh
CN(CCOC(=O)/C=C/c1ccco1)Cc1ccccc1 | 90* | 10 | 14 | 1 | 3 | +
CC(=O)c1ccc(N=C2SCCCN2C(=O)C2CCCC2)cc1 | 4 | 5 | 0 | -1 | 3 | i
NC(=O)c1c(NC(=O)C2CCCO2)sc2c1CCC2 (stereo not drawn) | 7 | 13 | 0 | 1 | 16 | i
Cc1cc(NC(=O)CSc2nc3cc(Cl)ccc3s2)no1 | -8 | -1 | -26 | 1 | 26 | i
COc1ccc(N/C=C2/Sc3ccccc3NC2=O)cc1 | 2 | 28 | -1 | -45 | 2 | i
Cc1cccc(OCC(=O)Nc2nnc(-c3ccco3)s2)c1 | 33 | 10 | 2 | 4 | 6 | i
O=C(Nc1nc(-c2ccco2)c(-c2ccco2)s1)c1cnccn1 | x | x | x | 69* | x | x
N#Cc1c2ccc(OCC(N)=O)cc2n2ccccc12 | 32 | 35 | 4 | -16 | 62* | i
Cc1ccc(-c2ccc(/C=C3/NC(=O)NC3=O)o2)cc1[N+](=O)[O-] | u | 20 | -3 | x | 1 | i
O=C(COc1ccc(-c2ccccc2)cc1)N1CCN(C(=O)c2cccnc2)CC1 | 1 | -12 | -11 | 7 | -28 | i
CCC(C)c1ccc(NC(=O)COc2c(F)c(F)c(C(F)(F)F)c(F)c2F)cc1 (stereo not drawn) | + | -7 | 2 | -8 | -21 | +
CCC1CCCCN1CCCNC(=O)C1CCCN(c2ncnc3c2nc2n3CCCCC2)C1 (stereo not drawn) | -2 | -2 | x | -2 | 12 | i
Cc1cc(=O)[nH]c(SCn2nnc3ccccc3c2=O)n1 | -11 | 43* | -3 | -2 | 16 | i
Cc1ccc(C)c(N2CCN(C(=O)CSc3ccsc3[N+](=O)[O-])CC2)c1 | 22 | 3 | 4 | 56* | 18 | i
CC(C)NC(=O)Nc1ccc2c(c1)C(=O)N([C@H](C)CO)C[C@H](C)[C@@H](CN(C)Cc1ccc3c(c1)OCO3)OCCCC[C@@H](C)O2 | x | 0 | x | x | x | x
CCCOC(=O)c1ccc(OCC(O)CN2CCN(C(=O)c3ccccc3)CC2)cc1 (stereo not drawn) | -4 | -6 | 34* | 4 | -21 | i
C[n+]1cccc2ccc3c(c21)OC(N)=C(C#N)C3c1ccccc1 (stereo not drawn) | 12 | -107 | 94* | 2 | 84 | i
Cc1noc(C)c1-c1csc(N2CCC(C(N)=O)CC2)n1 | x | 40* | x | x | x | x
CN1C(=O)SC(Nc2ccccc2C(=O)O)C1=O (stereo not drawn) | 3 | 38* | -5 | -3 | 37 | i
Clc1ccc(/C=N/Nc2ncnc3nc[nH]c23)cc1 | -9 | 8 | 66* | 3 | -4 | i
Cc1cc(N)ccc1-n1c(C)ccc1C | 13 | 2 | -5 | -2 | 20 | i
C=C(C)c1cccc(C(C)(C)NC(=O)N2CCC(C(N)=O)CC2)c1 | 7 | -5 | -4 | 0 | 1 | i
NC(=S)n1[nH]c(-c2ccc([N+](=O)[O-])cc2)c(N=Nc2cccc([N+](=O)[O-])c2)c1=O | x | 42* | 13 | x | 59* | x
COc1ccc2c3c(ccc2c1)C(=O)/C(=C/O)CC3 | x | 43* | x | x | x | x
Cc1ccc(-c2csc(N3CCC[C@@H]3C(=O)NCCn3c(-c4ccncc4)nc4ccccc43)n2)cc1 | -18 | -14 | x | 10 | 0 | i

Assay outcomes: PubChem BioAssay, several laboratories
